High-throughput results: PubChem, several laboratories
Rows were chosen to be rich in hits. Some 2.5% of all compounds tested hit in one or more screens of this group.
Hsp90 block: displaces geldanamycin probe from tumor Hsp90; NCI-N417 lysate Hsp90, Cy3B-geldanamycin FP displacement; P07900; 64,000 compounds, 0.35% hits; inhibition, % at 30 µM; AID 429;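 active = inhibition above 50%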;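 also: 0% = tracer plus lysate wells and 100% = tracer alone without lysate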
HEK293 NFkB inh: inhibitors of the PMA/ionomycin-induced NF-kB reporter in HEK293 cells; HEK-293 NF-kB luciferase reporter, luminescence; inhibition, % at 3 µM; 62,000 compounds, 0.21% hits; AID 465;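 active = inhibition above the mean of all tested compounds plus 3 SD, cut at about 40% in these data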;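 also: 0% = stimulated DMSO wells and 100% = 10 µM reference inhibitor 5653914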
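Material: HEK-293 cells with stable firefly luciferase reporter driven by four HIV NF-kB elements / Also added: PMA plus ionomycin mix as NF-kB-activating stimulus / Compound dosing: 3 µM once, 0.30% DMSO / Times: 1 h pretreatment, 16 h stimulation, 37 °C / Signal: luminescence / Evaluation: per-plate % inhibition versus controls / Benchmarks: DMSO and 10 µM reference inhibitor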
Her2 expr inh: inhibitors of human Her2 kinase expression; P04626; SKBR-3 HER2 protein level, AlphaScreen, 18-24 h; active compounds read low; HER2 level % of control, % at 10 µM; 65,000 compounds, 0.69% hits; AID 645;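 active = HER2 level under 5% of the carrier-only control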;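 also: 100% = DMSO carrier and 0% = 500 nM PU-H71 HSP90 inhibitor; lower value means stronger loss of Her2 protein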
Target sequence (P04626 whole entry, looked up): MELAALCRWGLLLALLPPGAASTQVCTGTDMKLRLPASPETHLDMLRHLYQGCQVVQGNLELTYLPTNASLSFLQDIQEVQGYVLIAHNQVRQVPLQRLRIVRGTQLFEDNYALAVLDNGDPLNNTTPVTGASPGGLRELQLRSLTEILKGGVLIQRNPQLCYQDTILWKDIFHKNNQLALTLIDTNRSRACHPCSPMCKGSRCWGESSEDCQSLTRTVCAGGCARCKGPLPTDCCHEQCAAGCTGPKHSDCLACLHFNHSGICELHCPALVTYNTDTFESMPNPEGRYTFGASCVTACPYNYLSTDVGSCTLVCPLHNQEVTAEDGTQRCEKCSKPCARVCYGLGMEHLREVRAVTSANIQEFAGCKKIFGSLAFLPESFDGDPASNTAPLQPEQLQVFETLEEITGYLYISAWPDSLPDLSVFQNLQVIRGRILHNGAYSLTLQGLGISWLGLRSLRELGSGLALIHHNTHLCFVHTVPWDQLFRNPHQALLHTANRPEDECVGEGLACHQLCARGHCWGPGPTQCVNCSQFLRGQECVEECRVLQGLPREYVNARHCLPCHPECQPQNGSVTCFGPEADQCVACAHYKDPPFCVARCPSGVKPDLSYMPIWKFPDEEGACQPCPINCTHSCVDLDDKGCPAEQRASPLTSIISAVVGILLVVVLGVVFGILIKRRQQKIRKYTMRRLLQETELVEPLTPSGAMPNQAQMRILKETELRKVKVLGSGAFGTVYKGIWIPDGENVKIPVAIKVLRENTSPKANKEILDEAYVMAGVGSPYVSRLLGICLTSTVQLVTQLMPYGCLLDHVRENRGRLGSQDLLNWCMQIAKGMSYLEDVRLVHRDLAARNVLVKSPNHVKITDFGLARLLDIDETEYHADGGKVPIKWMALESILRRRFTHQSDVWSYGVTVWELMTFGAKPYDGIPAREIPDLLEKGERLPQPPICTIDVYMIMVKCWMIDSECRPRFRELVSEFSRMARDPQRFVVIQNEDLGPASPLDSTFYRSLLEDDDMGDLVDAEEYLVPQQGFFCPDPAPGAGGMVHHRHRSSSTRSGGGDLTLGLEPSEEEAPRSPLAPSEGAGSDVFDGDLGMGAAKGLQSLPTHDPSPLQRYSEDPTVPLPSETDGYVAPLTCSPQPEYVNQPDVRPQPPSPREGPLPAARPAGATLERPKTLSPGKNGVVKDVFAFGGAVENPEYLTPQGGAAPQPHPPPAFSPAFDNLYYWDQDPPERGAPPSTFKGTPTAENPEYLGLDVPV
AP ELISA ortho: orthogonal test for alternative complement pathway inhibitors; Human serum alternative complement pathway, LPS-coated ELISA, C3 deposition; tested in compound mixtures; inhibition, % at 5 µM; 62,000 compounds, 0.08% hits; AID 1235;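 active = inhibition above 30% in each of the two pooled mixtures holding the compound, so the lower value exceeds 30%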;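 also: 0% = serum in Mg-EGTA without compound and 100% = EDTA serum blank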
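Test system: human serum alternative complement pathway, C3 deposition on LPS-coated wells; also added: Plate-bound LPS; doses: 5 µM per compound in ten-compound mixtures; schedule: 1 h at 37 °C; detection: Anti-C3 ELISA, OD 450 nm; evaluation: percent inhibition of C3 deposition onto LPS; repeats: two pool placements per compound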
JNK3 blocker: blocks human JNK3 kinase activity | purified JNK3 kinase activity, HTS | AID 746 | P53779 | inhibition, % at 8 µM | 60,000 compounds, 0.61% hits; in the data active = inhibition above about 17%;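 also: 0% = DMSO and 100% = reference inhibitor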
Jurkat viability: cytotoxic compounds reducing Jurkat cell viability | Jurkat E6.1 viability, ATP luminescence, 48 h | 56,000 compounds, 1.2% hits | inhibition, % at 4 µM | AID 463;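 active = inhibition above the mean inhibition of all tested compounds plus 3 SD, cut at about 28% in these data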
Starred values were filed as active, the others as inactive; . = no result shown.

SMILES	Hsp90 block	HEK293 NFkB inh	Her2 expr inh	AP ELISA ortho	JNK3 blocker	Jurkat viability
CC1(C)Cc2ccccc2-c2nnc(SCC(=O)Nc3ccc4c(c3)OCO4)n21	-1.2	3.4	86.4	56.4*	-2.9	1.1
CC(=O)c1sc2nc(-c3cccs3)cc(C(F)(F)F)c2c1N	-3.2	13.0	-2.8*	17.5	0.0	1.2
C=CC(N)CCC(=O)O (stereo unspecified)	1.0	.	.	.	.	.
CCn1c(NC(=O)c2cccc(Cn3cc(Cl)cn3)c2)nc2ccccc21	-3.4	4.1	86.7	2.4	6.7	75.1*
CCN1CSC(=S)N(Cc2ccc(OC)cc2)C1	-3.0	-0.5	-11.5*	.	.	.
O=C(c1cc2ccccc2o1)c1cccs1	3.8	-8.7	58.6	5.3	4.9	0.6
O=C(O)CCC(=O)N1CCCC1C(=O)O (stereo unspecified)	2.1	.	.	.	.	.
CC(N)C1CCC(C(=O)Nc2ccncc2)CC1 (stereo unspecified)	1.8	.	.	.	.	.
CCOC(=O)c1[nH]c(C)c(C(=O)Nc2cccc(Cl)c2C)c1C	-1.7	-5.7	66.3	9.0	-4.0	64.4*
O=C(Nc1ccc2c(c1)CCC2)C1CCN(c2c3c(nc4ncnn24)CCC3)CC1	-0.3	21.8	62.9	26.3	2.5	44.5*
COc1ccc(NC(=O)C2CCCN(c3c4c(nc5ncnn35)CCC4)C2)cc1OC (stereo unspecified)	-1.2	17.0	119.5	15.8	-8.0	6.7
O=C(NCCN1CCOCC1)NC1(C(F)(F)F)Oc2ccc(Cl)cc2O1 (stereo unspecified)	65.2*	15.7	89.6	5.4	3.4	79.6*
CCN(Cc1ccncc1)S(=O)(=O)c1ccc(C(C)=O)cc1	-5.0	13.4	101.5	8.3	-4.4	29.8*
Cc1cc(C)n2nc(SCC(=O)c3cc(C)n(-c4cc(C)on4)c3C)nc2n1	-8.2	17.2	95.2	-5.9	4.9	33.2*
O=C(Nc1cccc(NC(=O)c2nccc3ccccc23)c1)c1ccco1	-7.5	6.6	67.3	14.2	2.9	1.6
CC(C)=CC(=O)Nc1ccc(Br)cc1	-2.8	-42.0	89.4	2.9	1.2	-4.9
Cc1cc(C(=O)COC(=O)c2n[nH]c3ccccc23)c(C)n1C	-6.2	-12.6	89.9	3.8	5.7	2.6
COC(=O)C1=C(N)Oc2cc(C)n(C)c(=O)c2C1c1ccc(Cl)c(Cl)c1 (stereo unspecified)	3.1	11.1	3.3*	14.1	1.2	4.4
O=C(c1cccs1)c1ccc(-c2cccs2)s1	-5.9	-41.6	-2.5*	13.9	1.1	2.3
C[C@H](Cc1ccccc1)Nc1ncnc2c1ncn2[C@@H]1O[C@H](CO)[C@H](O)C1O (stereo partly specified)	1.6	.	.	.	.	.
COc1ccc(C(=O)n2c(-c3ccco3)nc3ccccc32)cc1	-4.7	23.3	86.3	6.7	-2.0	77.7*
CS(=O)(=O)N(CCc1ccccc1)CC(=O)NCc1cccnc1	-2.1	11.4	94.8	4.5	3.2	0.7
COc1ccccc1-c1cc(C(=O)Nc2ccccc2SC)no1	-1.6	4.1	80.4	5.5	-2.0	-5.8
Cc1nn(-c2nc3ccccc3s2)c(C)c1Oc1ccccc1O	-0.5	-6.2	5.7	18.9	4.6	28.3*
Cn1nc(CC(=O)Nc2ccc(N3CCN(C(=O)OC(C)(C)C)CC3)cc2)c2ccccc2c1=O	-2.3	44.9*	79.8	11.8	-2.6	99.0*
CCC(=O)N1CCN(c2ccc(NC(=O)c3cc4ccccc4o3)cc2Cl)CC1	2.8	12.2	84.8	10.1	2.4	22.6
O=C(O)c1ccccc1C1=Nc2ccc(O)cc2Oc2cc(O)ccc21	60.8*	4.6	-53.0*	-23.2	1.4	-3.1
CCOC(=O)c1c(-c2cccs2)csc1NC(=O)CN1CCOCC1	-1.5	15.1	83.3	7.5	15.3	3.3
COc1ccccc1-c1cc(C(=O)Nc2cccnc2)no1	-3.2	22.8	86.1	10.0	-1.0	72.5*
Cc1nn(C)c(C)c1CNC(=O)c1nn2c(c1Cl)NC(c1cccs1)CC2C(F)(F)F (stereo unspecified)	1.6	25.2	86.7	9.9	2.1	40.6*
